Measured values from ChEMBL document CHEMBL3414459, “Phenolic thio- and selenosemicarbazones as multi-target drugs” (Eur J Med Chem, 2015).
pEC50, pKi: −log10 of the molar value. Calls of active or inactive are those of the source. The calls are words filed in the database; no cut-off is given here.

Legend:
[1] = system: A549; test: Antiproliferative activity against human A549 cells after 48 hrs by sulforhodamine B assay; assay type: functional; settings: A549, 48 h
Method in brief: (§1)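 Exponentially growing cells trypsinized into penicillin/streptomycin medium, >97% viable by trypan blue. Seeded per well: 10,000 (A549, HBL-100, HeLa, SW1573), 15,000 (T-47D), 20,000 (WiDr). Treatment began day 1, DMSO stocks 40 mM, 0.25% DMSO as control, triplicate, 48 h. Cells fixed with cold TCA 60 min at 4 °C, SRB stained, OD492 read, medium background subtracted.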

[2] = system: WiDr; test: Potency index, ratio of GI50 for cisplatin to GI50 for compound against human WiDr cells after 48 hrs by sulforhodamine B assay; assay type: functional
[3] = system: T47D; test: Potency index, ratio of GI50 for 5-fluorouracil to GI50 for compound against human T47D cells after 48 hrs by sulforhodamine B assay; assay type: functional
[4] = system: T47D; test: Potency index, ratio of GI50 for cisplatin to GI50 for compound against human T47D cells after 48 hrs by sulforhodamine B assay; assay type: functional
[5] = system: HeLa; test: Potency index, ratio of GI50 for 5-fluorouracil to GI50 for compound against human HeLa cells after 48 hrs by sulforhodamine B assay; assay type: functional
[6] = Inhibition of baker's yeast alpha-glucosidase using p-nitrophenyl-alpha-D-glucopyranoside substrate assessed as inhibition constant for enzyme-substrate-compound binding by measuring reduction in p-nitrophenolate formation
Method in brief: (§2)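 Same α-glucosidase conditions: pH 6.8 phosphate buffer, 25 °C, A400 for p-nitrophenolate, 5% DMSO. Done for inhibitors exceeding 50% inhibition at 500 µM. Rates measured at 5 substrate concentrations from 0.25 to 4.0 K_m, each at a fixed inhibitor concentration, using 2–3 inhibitor concentrations. Lineweaver–Burk double reciprocal plots gave the inhibition mode and constants K_ia (E) and K_ib (ES).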

[7] = system: Saccharomyces bayanus; test: Un-competitive inhibition of baker's yeast alpha-glucosidase using p-nitrophenyl-alpha-D-glucopyranoside substrate assessed as reduction in p-nitrophenolate formation by Lineweaver-Burk plot; method in brief: as §2
[8] = Antioxidant activity assessed as H2O2 scavenging activity at 100 uM incubated for 20 mins by phenol red based assay; assay type: physicochemical
Method in brief: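 Compound at 100 µM final, or DMSO control, in 0.1 M phosphate buffer pH 7.4 with H2O2 and 0.1 M NaCl, incubated in the dark at 37 °C for 20 min. Phenol red (0.2 mg/mL) and horseradish peroxidase (0.1 mg/mL) added, 15 min at 37 °C. NaOH added, 10 min at rt, A610 read. % reduction = (A_control − A_sample)/A_control × 100.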

[9] = Antiproliferative activity against human HBL100 cells after 48 hrs by sulforhodamine B assay; assay type: functional; settings: HBL-100, 48 h; method in brief: as §1
[10] = system: WiDr; test: Antiproliferative activity against human WiDr cells after 48 hrs by sulforhodamine B assay; assay type: functional; method in brief: as §1
[11] = system: T47D; test: Antiproliferative activity against human T47D cells after 48 hrs by sulforhodamine B assay; assay type: functional; method in brief: as §1
[12] = Antioxidant activity assessed as DPPH free radical scavenging activity incubated for 30 mins; assay type: physicochemical
Method in brief: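 DPPH in HPLC-grade solvent mixed with compound in DMSO at 7 concentrations, or with DMSO alone as control. Kept in the dark at rt for 30 min, then A515 read against a blank. % DPPH remaining = A_sample/A_control × 100, plotted against concentration; EC50 taken from the straight line. Triplicate.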

[13] = Inhibition of baker's yeast alpha-glucosidase using p-nitrophenyl-alpha-D-glucopyranoside substrate assessed as reduction in p-nitrophenolate formation at 500 uM; settings: Saccharomyces bayanus
Method in brief: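 α-Glucosidase in 0.1 M phosphate buffer pH 6.8 with p-nitrophenyl-α-D-glucopyranoside at K_M (250 µM; K_M 0.25 mM). Inhibitor at 500 µM final or DMSO, DMSO 5% v/v.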

[14] = Antioxidant activity assessed as inhibition of the lipid peroxidation at 0.74 mM incubated for 24 hrs by ferric thiocyanate method; assay type: physicochemical; settings: 740 µM
Method in brief: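 Ferric thiocyanate method at 0.74 mM. 10.0 mM DMSO stock combined with methanolic linoleic acid in 0.2 M phosphate buffer pH 7.0. AAPH added, then 24 h at 50 °C in the dark; DMSO served as control. An aliquot was diluted in H2O–DMSO with NH4SCN and FeCl2 in HCl. After 3 min at rt, A546 read. % inhibition relative to control.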

[15] = system: SW1573; test: Antiproliferative activity against human SW1573 cells after 48 hrs by sulforhodamine B assay; assay type: functional; settings: SW1573, 48 h; method in brief: as §1
[16] = system: HeLa; test: Antiproliferative activity against human HeLa cells after 48 hrs by sulforhodamine B assay; assay type: functional; method in brief: as §1
[17] = system: WiDr; test: Potency index, ratio of GI50 for 5-fluorouracil to GI50 for compound against human WiDr cells after 48 hrs by sulforhodamine B assay; assay type: functional

Structure (SMILES): Oc1ccc(/C=N/NC(=[Se])Nc2cccc3ccccc23)cc1
- GI50 [1]: 1300 nM
- RatioGI50 [2]: 11
- RatioGI50 [3]: 19
- RatioGI50 [4]: 6
- RatioGI50 [5]: 6.5
- pKi [6]: 4.23
- inhibition [7]: Active
- inhibition (INH) [8]: 53.1%
- GI50 [9]: 2100 nM
- GI50 [10]: 2300 nM
- GI50 [11]: 2500 nM
- pEC50 [12]: 4.66
- inhibition [13]: 100%
- inhibition (INH) [14]: 23.3%
- GI50 [15]: 2300 nM
- GI50 [16]: 2200 nM
- RatioGI50 [17]: 21
